Source: article PMC6595297 (British Journal of Clinical Pharmacology, 2019)

Key:
[1] = Phase I DDI study: pevonedistat plasma PK alone and with itraconazole; assay type: in vivo, human; details: for AUC(0-t) / AUC(0-inf) / Cmax / clearance / half-life: human, plasma; for AUC(0-t): AUClast; for Cmax: C max; for clearance: CL; for half-life: t 1/2, mean (standard deviation)
In short: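 Single IV pevonedistat given on day 1 alone and on day 8 with the CYP3A inhibitor. K2EDTA plasma was sampled within 1 h predose, at end of infusion, and at 0.5, 1, 2, 3, 4, 8, 12, 24, 48 and 72 h postdose. Samples were assayed by two GLP-validated LC–MS/MS methods (0.0500–25.0 and 1.00–500 ng mL−1). Noncompartmental PK was used. Day 8/day 1 geometric mean ratios with 90% CIs came from ANOVA (subject random), back-transformed.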

[2] = system: CYP3A4; details: in vitro metabolism studies, ref data on file; cited from earlier work
[3] = system: multidrug resistance protein 1 (MDR1)/P‐glycoprotein (P‐gp); details: in vitro, ref data on file; cited from earlier work
[4] = Pevonedistat 8 mg m^−2, + itraconazole (day 8) vs alone (day 1), n = 13
[5] = Pevonedistat 15 mg m^−2, + itraconazole (day 8) vs alone (day 1), n = 6
[6] = Pevonedistat 20 mg m^−2, + itraconazole (day 8) vs alone (day 1), n = 14
[7] = dose‐normalized PK, 8–20 mg m^−2 pooled, + itraconazole vs alone, n = 33
[8] = intravenous, 8 mg, geometric LS mean reference condition (day 1), Pevonedistat 8 mg m^−2 alone, itraconazole cohort, n = 13
[9] = intravenous, 15 mg, geometric LS mean reference condition (day 1), Pevonedistat 15 mg m^−2 alone, itraconazole cohort, n = 6
[10] = intravenous, 20 mg, geometric LS mean reference condition (day 1), Pevonedistat 20 mg m^−2 alone, itraconazole cohort, n = 14
[11] = intravenous, geometric LS mean test condition (day 8), Pevonedistat 8 mg m^−2 + itraconazole, n = 13, value from n − 1 patients
[12] = intravenous, geometric LS mean test condition (day 8), Pevonedistat 15 mg m^−2 + itraconazole, n = 6
[13] = intravenous, geometric LS mean test condition (day 8), Pevonedistat 20 mg m^−2 + itraconazole, n = 14
[14] = iv, 8 mg, geometric mean (% CV), 8 mg m^−2 IV single dose, – itraconazole (day 1), n=13
[15] = iv, 20 mg, geometric mean (% CV), 20 mg m^−2 IV single dose, – itraconazole (day 1), n=14
[16] = integrated analysis, 8–20 mg m^−2, n = 33

Compound: NS(=O)(=O)OC[C@@H]1C[C@@H](n2ccc3c(N[C@H]4CCc5ccccc54)ncnc32)C[C@@H]1O [Pevonedistat]
- AUClast, geometric LS mean ratio (test/reference) (90% CI) [1, 4]: 121.57 (110.92–133.24) %
- AUC∞, geometric LS mean ratio (test/reference) (90% CI) [1, 4]: 122.95 (112.13–134.82) %
- C max, geometric LS mean ratio (test/reference) (90% CI) [1, 4]: 113.05 (85.35–149.74) %
- AUClast, geometric LS mean ratio (test/reference) (90% CI) [1, 5]: 130.16 (106.99–158.35) %
- AUC∞, geometric LS mean ratio (test/reference) (90% CI) [1, 5]: 132.70 (111.10–158.49) %
- C max, geometric LS mean ratio (test/reference) (90% CI) [1, 5]: 159.55 (89.97–282.96) %
- AUClast, geometric LS mean ratio (test/reference) (90% CI) [1, 6]: 101.36 (90.72–113.23) %
- AUC∞, geometric LS mean ratio (test/reference) (90% CI) [1, 6]: 100.89 (91.14–111.68) %
- C max, geometric LS mean ratio (test/reference) (90% CI) [1, 6]: 77.26 (55.19–108.17) %
- Dose‐normalized AUClast, geometric LS mean ratio (test/reference) (90% CI) [1, 7]: 113.61 (105.65–122.18) %
- Dose‐normalized AUC∞, geometric LS mean ratio (test/reference) (90% CI) [1, 7]: 114.24 (106.54–122.50) %
- Dose‐normalized C max, geometric LS mean ratio (test/reference) (90% CI) [1, 7]: 102.41 (83.12–126.19) %
- AUC(0-t) [1, 8]: 459 ng·h/mL
- AUC(0-inf) [1, 8]: 465 ng·h/mL
- AUC(0-t) [1, 9]: 793 ng·h/mL
- AUC(0-inf) [1, 9]: 798 ng·h/mL
- AUC(0-t) [1, 10]: 1110 ng·h/mL
- AUC(0-inf) [1, 10]: 1120 ng·h/mL
- AUC(0-t) [1, 11]: 558 ng·h/mL
- AUC(0-t) ([1]; intravenous, geometric LS mean test condition (day 8), Pevonedistat 15 mg m^−2 + itraconazole, n = 6, value from n − 1 patients): 1030 ng·h/mL
- AUC(0-t) ([1]; intravenous, geometric LS mean test condition (day 8), Pevonedistat 20 mg m^−2 + itraconazole, n = 14, value from n − 1 patients): 1130 ng·h/mL
- AUC(0-inf) [1, 11]: 572 ng·h/mL
- AUC(0-inf) [1, 12]: 1060 ng·h/mL
- AUC(0-inf) [1, 13]: 1130 ng·h/mL
- Cmax ([1]; intravenous, geometric LS mean test condition (day 8), Pevonedistat 8 mg m^−2 + itraconazole, n = 13): 66.8 ng/mL
- Cmax [1, 12]: 193 ng/mL
- Cmax [1, 13]: 137 ng/mL
- AUC(0-inf) [1, 14]: 465 ng·h/mL
- clearance [1, 14]: 487 mL/min
- half-life ([1]; iv, 8 mg, 8 mg m^−2 IV single dose, – itraconazole (day 1), n=13): 10.8 h
- AUC(0-inf) ([1]; iv, 15 mg, geometric mean (% CV), 15 mg m^−2 IV single dose, – itraconazole (day 1), n=6): 798 ng·h/mL
- half-life ([1]; iv, 15 mg, 15 mg m^−2 IV single dose, – itraconazole (day 1), n=6): 9.8 h
- AUC(0-inf) [1, 15]: 1120 ng·h/mL
- clearance [1, 15]: 597 mL/min
- half-life ([1]; iv, 20 mg, 20 mg m^−2 IV single dose, – itraconazole (day 1), n=14): 10 h
- half-life ([1]; iv, 8 mg m^−2 IV single dose, + itraconazole (day 8), n=13): 13.5 h
- half-life ([1]; iv, 15 mg m^−2 IV single dose, + itraconazole (day 8), n=6): 11 h
- half-life ([1]; iv, 20 mg m^−2 IV single dose, + itraconazole (day 8), n=14): 10.8 h
- Dose‐normalized AUC∞ geometric mean ratio, presence vs. absence of itraconazole [1, 16]: 1.14
- Increase in geometric mean dose‐normalized AUC∞ with itraconazole [1, 16]: 14%
- AUC∞ geometric mean ratio, presence vs. absence of itraconazole ([1]; pevonedistat 8 mg m^−2): 1.23
- Increase in pevonedistat plasma systemic exposure with concomitant itraconazole ([1]; pevonedistat 8 mg m^−2 single dose): 23%
- AUC∞ geometric mean ratio, presence vs. absence of itraconazole ([1]; pevonedistat 20 mg m^−2): 1.01
- Contribution of CYP3A4 to pevonedistat biotransformation [2]: 97%
- Substrate of MDR1/P‐gp [3]: substrate
